From PubChem BioAssay
In the library only some 1.7% were active in any assay of this set; here they are far more common.
PGE2 EP2 inh: EP2 receptor (human) inhibition; C6 glioma cells expressing human EP2, cAMP TR-FRET; cells stimulated with saturating PGE2; inhibition, % at 25 µM; hit rate 0.52% among 260,000;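 active = percent inhibition above 40 after rounding to a whole number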;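 note: rat C6 glioma host cells with rolipram phosphodiesterase inhibitor present; the protocol text gives 20 µM as final concentration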
Target sequence (P43116 whole entry, looked up): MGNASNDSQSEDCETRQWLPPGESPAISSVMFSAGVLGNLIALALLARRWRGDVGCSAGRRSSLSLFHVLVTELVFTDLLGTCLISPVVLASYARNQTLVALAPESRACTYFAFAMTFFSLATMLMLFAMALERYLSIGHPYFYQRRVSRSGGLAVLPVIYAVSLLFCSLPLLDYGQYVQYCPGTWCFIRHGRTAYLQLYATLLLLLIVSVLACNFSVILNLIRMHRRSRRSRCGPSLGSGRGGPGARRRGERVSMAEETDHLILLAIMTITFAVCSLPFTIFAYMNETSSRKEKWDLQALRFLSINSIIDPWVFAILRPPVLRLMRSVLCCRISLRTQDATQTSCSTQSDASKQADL
EP2 modulator: modulators of human EP2 prostaglandin E2 receptor. P43116. EP2-expressing cells, cAMP HTRF FRET, PGE2 co-stimulation. induction, % at 25 µM. hit rate 0.83% among 260,000;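 active = compounds whose cAMP rise, as percent of the full-agonist control response, exceeds 60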;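 note: rat C6 glioma line stably carrying human EP2 under a CMV promoter; the protocol text gives 20 µM as final concentration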
Hsp70 activator: Hsp70 transcriptional activation, primary screen; AID 1203; HeLa Hsp70 promoter luciferase reporter, luminescence; scaled: vehicle 0, proteasome-inhibitor control 100%; hit rate 0.04% among 200,000; activation, % at 10 µM;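 active = activation above the mean across all tested compounds plus 3 SD, cutoff set per campaign, cut at about 5.5% in these data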
Dynein cargo inh: dynein cargo transport inhibition. 3617.4 mouse cells, GR-EGFP nuclear translocation imaging; test concentration mostly 20 µM; stimulated with dexamethasone, 1 µM; active compounds read low. z-score, hits read low. hit rate 0.47% among 220,000. AID 1381;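 active = plate z-score of nuclear minus cytoplasmic receptor signal below a set negative limit, without overly bright fluorescence or cell loss, cut at about -3.5 in these data, passing the limit was not always enough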;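 note: z-score of nuclear minus cytoplasmic ring GR-EGFP intensity difference per well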
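Buffer or medium: tet-free, stripped-serum medium; reagent: dexamethasone at 1.0 µM final, 30 min; incubation: 48 h induction, 1 h compound, 30 min dex at 37 °C; measured by: formaldehyde fixation, Hoechst nuclear stain, 10x automated fluorescence imaging; read-out: nuclear-to-cytoplasmic GR-EGFP distribution per well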
Large screens that a line does not name were inactive; ! = not active in a repeat.

N#Cc1ccc(OC(=O)c2ccc(N=C(N)N)cc2)cc1	PGE2 EP2 inh 75 (no result: Hsp70 activator, Dynein cargo inh)
CCc1ccccc1NC(=S)N(CCCO)Cc1cc2ccc(C)c(C)c2[nH]c1=O	none (no result: Hsp70 activator, Dynein cargo inh)
O=C1C2C3C=CC(CO)(O3)C2C(=O)N1c1ccccc1-c1ccccc1 (configuration not stated)	Dynein cargo inh -5.7
CCc1nn(CC(=O)NCc2ccccn2)c(=O)c2cc3occc3n12	none (no result: PGE2 EP2 inh, Hsp70 activator, Dynein cargo inh)
CCCCCCn1c(CN2CCC(C)CC2)nc2c1c(=O)n(C)c(=O)n2C	EP2 modulator 63
COc1cccc(C(C(=O)NC2CCCC2)N(C(=O)Cc2cccs2)C2CC2)c1 (configuration not stated)	none (no result: Hsp70 activator, Dynein cargo inh)
CCN(CC)c1ccc(NC(=O)c2cc3n(n2)C(C(F)(F)F)CC(c2ccco2)N3)cc1 (configuration not stated)	none (no result: Hsp70 activator, Dynein cargo inh)
COc1ccc(CNC(=O)c2sc3nc4ccc(C)cc4cc3c2N)cc1	none (no result: Hsp70 activator, Dynein cargo inh)
Cc1ccc2[nH]c(=O)c(CN(Cc3cccs3)Cc3nnnn3C3CCCC3)cc2c1	EP2 modulator 75 (no result: Hsp70 activator, Dynein cargo inh)
Cc1ccc(S(=O)(=O)N(Cc2ccccc2)c2ccccc2C(=O)Nc2ccccc2C(=O)NCc2ccco2)cc1	none
CCCc1n[nH]c(=S)n1Cc1ccco1	none (no result: Hsp70 activator)
N#Cc1c(-c2ccc(Cl)cc2)cc(-c2ccco2)[nH]c1=O	none (no result: Hsp70 activator, Dynein cargo inh)
O=C1C2C3C=CC(CNS(=O)(=O)c4ccccc4)(O3)C2C(=O)N1c1ccc(Cl)cc1 (configuration not stated)	none
CCCn1c(=O)c(C(=O)Nc2ccccc2C(=O)OC)c(O)c2ccccc21	EP2 modulator 63
COC(=O)/C=C1\OC(c2ccccc2)=CC1=O	PGE2 EP2 inh 124
Cc1ccc(OCC(=O)NC(=S)Nc2ccc3c4c(cccc24)CC3)cc1	EP2 modulator 62
COc1ccc(CCN(Cc2cc3cc(C)ccc3n3nnnc23)C(=O)N(C)C)cc1OC	none (no result: Hsp70 activator, Dynein cargo inh)
CCOC(=O)Cn1nnnc1CN(Cc1ccccc1)Cc1cc2c(C)cc(C)cc2[nH]c1=O	EP2 modulator 65 (no result: Hsp70 activator, Dynein cargo inh)
CCCn1c(=O)c(C(=O)NCCCCl)c(O)c2ccccc21	EP2 modulator 70 (no result: Hsp70 activator, Dynein cargo inh)
CN1C[C@H](c2ccccc2)C(O)([C@]2(c3ccccc3)CN(C)C[C@H](c3ccccc3)C2=O)[C@H](c2ccccc2)C1 (some centres not stated)	PGE2 EP2 inh 40 (no result: Hsp70 activator, Dynein cargo inh)
Nc1cc(=O)[nH]c2n[nH]c(=S)n12	none (no result: Hsp70 activator, Dynein cargo inh)
Cc1ccc2cc(CN(Cc3ccccc3)Cc3nnnn3C3CCCC3)c(=O)[nH]c2c1	EP2 modulator 62
CCN(CC)C(=O)CN1CCC(c2ccc3c(c2)OCO3)CC1	none (no result: PGE2 EP2 inh, Hsp70 activator, Dynein cargo inh)
O=C(c1cccs1)N1N=C(c2ccccc2)CC1c1ccccc1 (configuration not stated)	EP2 modulator 63
O=C1OC(c2ccccc2)=C/C1=C/N1CCCCC1	none
O=C(O)c1ccc(NC(=S)NC(=O)c2ccc(-c3ccccc3)cc2)cc1	PGE2 EP2 inh 66
Cc1cc(C(C)(C)C)cc(C(C)(C)C)[o+]1	none (no result: Hsp70 activator, Dynein cargo inh)
Cc1ccccc1Cn1cc(/C=N/n2cnnc2)c2ccccc21	EP2 modulator 64
COc1ccccc1-n1c(C)ccc1C	none (no result: Hsp70 activator, Dynein cargo inh)
COC(=O)[C@]1(C)CCC[C@]2(C)c3ccc(C(C)C)cc3C(=O)CC12 (some centres not stated)	none (no result: Hsp70 activator, Dynein cargo inh)
Cc1ccccc1CN1CCSc2sccc2C1=O	EP2 modulator 62
Cc1ccc(Cn2cccc2C2=NC(C)CO2)cc1 (configuration not stated)	none
N=C(N)SCCc1ccccn1	PGE2 EP2 inh 44! (no result: Hsp70 activator, Dynein cargo inh)
O=C(c1cccs1)N1N=C(c2ccc(O)cc2)CC1c1ccccc1 (configuration not stated)	EP2 modulator 65
Cn1cnc([N+](=O)[O-])c1Sc1nc(N)nc2c1ncn2Cc1ccccc1	PGE2 EP2 inh 53 (no result: Hsp70 activator, Dynein cargo inh)
Cc1cc(C)c(C(=O)NCc2ccco2)c(C)c1C(=O)NCc1ccco1	none (no result: Hsp70 activator, Dynein cargo inh)
CCC(=O)Nc1cccc(NC(=O)c2ccc([N+](=O)[O-])o2)c1	PGE2 EP2 inh 98 (no result: Hsp70 activator, Dynein cargo inh)
O=C1c2ccsc2SCCN1Cc1cccc(Cl)c1	EP2 modulator 61
CC1(C)S[C@H]2[C@H](NC(=O)Cc3ccccc3)C(=O)N2[C@@H]1C(=O)O	PGE2 EP2 inh 49 (no result: Hsp70 activator, Dynein cargo inh)
CCCC(=O)Nc1cccc(NC(=O)c2ccc([N+](=O)[O-])o2)c1	PGE2 EP2 inh 42 (no result: Hsp70 activator, Dynein cargo inh)
